The values below come from ChEMBL document CHEMBL3244406, “11,12-Secoprostaglandins. 5. 8-Acetyl- or 8-(1-hydroxyethyl)-12-hydroxy-13-aryloxytridecanoic acids and sulfonamide isosteres as inhibitors of platelet aggregation” (1978).

SMILES strings stand for the structures. Active and inactive are the calls of the source. The rule behind the calls is not given here.

The species entered for assay [1] is Mus musculus. As to the kind of experiment: (§1) Induction of prostaglandin-like activity in CD-1 mouse ovary assessed as fold increase in [14C]-cAMP formation using ATP-[14C] substrate at 100 ug/ml after 30 mins incubation by PG assay. The format is functional. To be noted: Female gonad.
For assay [2], the species on record is Mus musculus. Kind of assay: (§2) Induction of prostaglandin-like activity in CD-1 mouse ovary assessed as fold increase in [14C]-cAMP formation using ATP-[14C] substrate at 25 ug/ml after 30 mins incubation by PG assay. The format is functional. To be noted: Female gonad.
Assay [3] has as its system Platelet. As to the kind of experiment: Inhibition of bovine collagen-induced platelet aggregation isolated from po treated Hartley guinea pig after 1 hr treatment. The format is functional. The settings on record: Cavia porcellus. The method, boiled down: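 Male Hartley guinea pigs (0.6-1.1 kg) dosed orally, suspended in 5 ml/kg EtOH-H2O Emulphor, three animals at each of three doses plus vehicle controls. Cardiac-puncture blood taken 1 h later, pooled per group, PRP spun at 200g for 10 min, platelets matched with PPP.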

The nature of assay [4]: as §1. The assay is classed as functional, Female gonad.
A short description of assay [5]: as §2. The format is functional, Female gonad.
For assay [6], the species on record is Mus musculus. As to the kind of experiment: (§3) Induction of prostaglandin-like activity in CD-1 mouse ovary assessed as fold increase in [14C]-cAMP formation using ATP-[14C] substrate at 10 ug/ml after 30 mins incubation by PG assay. The format is functional. To be noted: Female gonad.
The nature of assay [7]: as §3. The assay is classed as functional, Female gonad.
Assay [8] deals with Platelet. As to the kind of experiment: Inhibition of bovine collagen-induced platelet aggregation isolated from ip treated Hartley guinea pig after 1 hr treatment. To be noted: Cavia porcellus. The assay is classed as functional.

With `CS(=O)(=O)N(C/C=C\CCCC(=O)O)C/C=C/C(O)COc1cccc(C(F)(F)F)c1` (configuration not stated), the result in assay [1] and in assay [2] was inactive. Moreover, the ED50 in assay [3] was 5 mg/kg.

For the molecule `COc1ccc(OCC(O)CCCN(CCCCCCC(=O)O)S(C)(=O)=O)cc1` (configuration not stated), the “fold change (FC)” value in assay [4] is on record as 16; in assay [5] it was 3. Also, in assay [3], the ED50 was above 10 mg/kg. In assay [6], the result was inactive.

Consider `CCCCCC(O)CCCN(CCCCCCC(=O)O)S(C)(=O)=O` (racemic), for which the “fold change (FC)” value in assay [4] amounted to 61; in assay [5], 56; in assay [7] it was 40. Also, it took a dose of 6 mg/kg to reach the 50% effect level in assay [3] (ED50).

As to `CC(O)C(CCCCCCC(=O)O)CCCC(O)COc1ccc(F)cc1` (configuration not stated), the “fold change (FC)” value in assay [4] is given as 3. For the same molecule, the result in assay [2] was inactive. For the same molecule, in assay [3], the 50% effect level (ED50) was put at a dose of 1 mg/kg.

In the case of `CC(=O)C(CC#CCCCC(=O)O)CCCC(O)COc1ccc(F)cc1` (configuration not stated), the outcome in assay [1] and in assay [2] was inactive. The ED50 in assay [3] stood at 0.25 mg/kg.

For `CS(=O)(=O)N(CCCCCCC(=O)O)CCCC(O)COc1ccccc1F` (configuration not stated), the result in assay [1] and in assay [2] was inactive. The molecule also yielded an ED50 in assay [3] of 0.15 mg/kg.

As to `CC(=O)C(C/C=C\CCCC(=O)O)CCCC(O)COc1ccc(F)cc1` (configuration not stated), the “fold change (FC)” value in assay [4] was 2. Also, the outcome in assay [2] was inactive. In assay [3], this molecule registered an ED50 of 0.09 mg/kg.

On to `CC(O)C(CC#CCCCC(=O)O)CCCC(O)COc1ccc(F)cc1` (configuration not stated), for which, in assay [4], the “fold change (FC)” value is 2. Moreover, the result in assay [2] was inactive. It took a dose of 0.04 mg/kg to reach the 50% effect level in assay [3] (ED50).

With `CS(=O)(=O)N(CCCCCCC(=O)O)CCCC(O)CSc1ccc(F)cc1` (configuration not stated), the “fold change (FC)” value came out at 18 in assay [4], 14 in assay [5] and 6 in assay [7]. This molecule came in with an ED50 in assay [3] of 6 mg/kg.

For the molecule `CC(O)C(CCCCCCC(=O)O)CCCC(O)COc1ccccc1F` (configuration not stated), the outcome in assay [1] and in assay [2] was inactive. In assay [3], this molecule gave an ED50 of 7.5 mg/kg.

On to `Cc1ccc(OCC(O)CCCN(CCCCCCC(=O)O)S(C)(=O)=O)cc1` (configuration not stated), for which the “fold change (FC)” value in assay [4] stood at 16; in assay [5], 11; in assay [7] it was 4. The ED50 in assay [3] worked out at 5 mg/kg.

For `CS(=O)(=O)N(C/C=C\CCCC(=O)O)C/C=C/C(O)COc1ccc(F)cc1` (configuration not stated), the “fold change (FC)” value amounted to 11 in assay [4], 4 in assay [5] and 2 in assay [7]. Further, in assay [3], it took a dose of 0.01 mg/kg to reach the 50% effect level (ED50).

Take `CS(=O)(=O)N(CCCCCCC(=O)O)CCCC(O)CS(=O)(=O)c1ccc(F)cc1` (configuration not stated): in assay [4], the “fold change (FC)” value turned out to be 3. Moreover, the outcome in assay [2] was inactive. In addition, in assay [3], the median effective dose (ED50) is above 10 mg/kg.

In the case of `CC(=O)Oc1ccccc1C(=O)O` [ASPIRIN], the 50% effect level in assay [3] (ED50) was put at a dose of 4.5 mg/kg.

Regarding `CC(O)C(CCCCCCC(=O)O)CCCC(O)COc1cccc(Cl)c1` (configuration not stated), the “fold change (FC)” value in assay [4] is 2. The outcome in assay [2] was inactive. The same molecule returned an ED50 in assay [3] of 7.5 mg/kg.

On to `CS(=O)(=O)N(CCCCCCC(=O)O)CCCC(O)COc1ccc(F)cc1` (configuration not stated), for which the figures for the “fold change (FC)” value in assay [4], in assay [5] and in assay [7] were 11, 7 and 2, respectively. In assay [3], this molecule showed an ED50 of 0.04 mg/kg.

Regarding `CC(O)C(C/C=C\CCCC(=O)O)CCCC(O)COc1ccc(F)cc1` (configuration not stated), the “fold change (FC)” value in assay [4] is on record as 3. Also, the result in assay [2] was inactive. The molecule further returned an ED50 in assay [3] of 0.12 mg/kg.

With `CS(=O)(=O)N(CCCCCCC(=O)O)CCCC(O)COc1ccc(Cl)cc1` (configuration not stated), the “fold change (FC)” value was determined as 31 in assay [4], 21 in assay [5] and 8 in assay [7]. Besides, in assay [3], the ED50 is 10 mg/kg.

On to `CC(O)C(CCCCCCC(=O)O)CCCC(O)COc1ccc(C(F)(F)F)cc1` (configuration not stated), for which the result in assay [1] and in assay [2] was inactive. Moreover, the ED50 in assay [3] stood at 1 mg/kg.

Take `CS(=O)(=O)N(CCCCCCC(=O)O)CCCC(O)COc1cccc(F)c1` (configuration not stated): the “fold change (FC)” value in assay [4] stood at 4; in assay [5], 2. Besides, the 50% effect level in assay [3] (ED50) was put at a dose of 1 mg/kg.

Take `CCCCCC(O)CCCC(CCCCCCC(=O)O)C(C)=O` (mixture of isomers): the “fold change (FC)” value was determined as 23 in assay [4], 14 in assay [5] and 11 in assay [7]. In assay [3], this molecule returned an ED50 of 6.5 mg/kg.

As to `CCCCC[C@H](O)/C=C/[C@H]1[C@H](O)CC(=O)[C@@H]1CCCCCCC(=O)O` [ALPROSTADIL], the ED50 in assay [8] came to 0.02 mg/kg. The “fold change (FC)” value in assay [7] is recorded as 60.

For `CC(=O)C(CCCCCCC(=O)O)CCCC(O)COc1ccccc1OCc1ccccc1` (configuration not stated), the outcome in assay [1] and in assay [2] was inactive. This molecule displayed an ED50 in assay [3] above 10 mg/kg.

Consider `CC(=O)C(CCCCCCC(=O)O)CCCC(O)COc1ccc(F)cc1` (configuration not stated), for which the “fold change (FC)” value in assay [4] is 4. In addition, in assay [2], the result was inactive. Also, in assay [3], it took a dose of 0.5 mg/kg to reach the 50% effect level (ED50).

For the molecule `CC(=O)C(CCCCCCC(=O)O)CCCC(O)COc1cccc(C(F)(F)F)c1` (configuration not stated), the outcome in assay [1] and in assay [2] was inactive. The molecule further returned an ED50 in assay [3] above 10 mg/kg.

As for `CS(=O)(=O)N(CCCCCCC(=O)O)CCCC(O)COc1ccccc1` (configuration not stated), the “fold change (FC)” value in assay [4] was found to be 3. In assay [2], the outcome was inactive. The same molecule displayed an ED50 in assay [3] of 1 mg/kg.

For the molecule `CC(=O)C(CCCCCCC(=O)O)CCCC(O)COc1ccccc1O` (configuration not stated), the result in assay [1] and in assay [2] was inactive. Also, the ED50 in assay [3] worked out at 5 mg/kg.

As for `CC(=O)C(CCCCCCC(=O)O)CCCC(O)COc1ccc(C(C)(C)C)cc1` (configuration not stated), the outcome in assay [1] and in assay [2] was inactive. The same molecule displayed an ED50 in assay [3] of 10 mg/kg.

On to `CS(=O)(=O)N(CCCCCCC(=O)O)CCCC(O)COc1cccc(Cl)c1` (configuration not stated), for which, in assay [4], the “fold change (FC)” value worked out at 5. In addition, in assay [2], the result was inactive. In addition, it took a dose of 1 mg/kg to reach the 50% effect level in assay [3] (ED50).
